Compounds with a hit are over-represented: about 1% of the library has one in this group of screens.
Arrestin-AP2 inh = human beta-arrestin and AP2 interaction inhibition. FITC-arrestin peptide / GST-AP2 beads, flow cytometry; AP2 beta2 appendage carries R879A mutation. 0.31% of 340,000 active. inhibition, % at 10 µM;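 active = inhibition above a set limit, near 3 SD of compounds lacking own fluorescence, cut at about 54% in these data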
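Measured by: flow cytometry, FL1 (488/535 nm); Material: AP2 appendage R879A on GSH beads; Evaluation: percent response; Timing: pre-incubation 12 min, peptide binding 1 h, room temperature; Also added: 50 nM FITC-arrestin peptide; Medium: PBS with 0.05% Tween 20 and 0.1% BSA.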
pCIP destab = p/CIP protein destabilization | Q05BA5 | F442A p/CIP-EGFP cells, EGFP fluorescence, 16 h | decrease of EGFP signal, % at 10 µM | 0.01% of 290,000 active | AID 1984;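 active = EGFP signal decrease of at least 30% at 10 µM or well 3 SD below plate mean, unless failing retest; inactive = the rest, including hits failing retest or dose response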
Target sequence (Q05BA5 1-1403): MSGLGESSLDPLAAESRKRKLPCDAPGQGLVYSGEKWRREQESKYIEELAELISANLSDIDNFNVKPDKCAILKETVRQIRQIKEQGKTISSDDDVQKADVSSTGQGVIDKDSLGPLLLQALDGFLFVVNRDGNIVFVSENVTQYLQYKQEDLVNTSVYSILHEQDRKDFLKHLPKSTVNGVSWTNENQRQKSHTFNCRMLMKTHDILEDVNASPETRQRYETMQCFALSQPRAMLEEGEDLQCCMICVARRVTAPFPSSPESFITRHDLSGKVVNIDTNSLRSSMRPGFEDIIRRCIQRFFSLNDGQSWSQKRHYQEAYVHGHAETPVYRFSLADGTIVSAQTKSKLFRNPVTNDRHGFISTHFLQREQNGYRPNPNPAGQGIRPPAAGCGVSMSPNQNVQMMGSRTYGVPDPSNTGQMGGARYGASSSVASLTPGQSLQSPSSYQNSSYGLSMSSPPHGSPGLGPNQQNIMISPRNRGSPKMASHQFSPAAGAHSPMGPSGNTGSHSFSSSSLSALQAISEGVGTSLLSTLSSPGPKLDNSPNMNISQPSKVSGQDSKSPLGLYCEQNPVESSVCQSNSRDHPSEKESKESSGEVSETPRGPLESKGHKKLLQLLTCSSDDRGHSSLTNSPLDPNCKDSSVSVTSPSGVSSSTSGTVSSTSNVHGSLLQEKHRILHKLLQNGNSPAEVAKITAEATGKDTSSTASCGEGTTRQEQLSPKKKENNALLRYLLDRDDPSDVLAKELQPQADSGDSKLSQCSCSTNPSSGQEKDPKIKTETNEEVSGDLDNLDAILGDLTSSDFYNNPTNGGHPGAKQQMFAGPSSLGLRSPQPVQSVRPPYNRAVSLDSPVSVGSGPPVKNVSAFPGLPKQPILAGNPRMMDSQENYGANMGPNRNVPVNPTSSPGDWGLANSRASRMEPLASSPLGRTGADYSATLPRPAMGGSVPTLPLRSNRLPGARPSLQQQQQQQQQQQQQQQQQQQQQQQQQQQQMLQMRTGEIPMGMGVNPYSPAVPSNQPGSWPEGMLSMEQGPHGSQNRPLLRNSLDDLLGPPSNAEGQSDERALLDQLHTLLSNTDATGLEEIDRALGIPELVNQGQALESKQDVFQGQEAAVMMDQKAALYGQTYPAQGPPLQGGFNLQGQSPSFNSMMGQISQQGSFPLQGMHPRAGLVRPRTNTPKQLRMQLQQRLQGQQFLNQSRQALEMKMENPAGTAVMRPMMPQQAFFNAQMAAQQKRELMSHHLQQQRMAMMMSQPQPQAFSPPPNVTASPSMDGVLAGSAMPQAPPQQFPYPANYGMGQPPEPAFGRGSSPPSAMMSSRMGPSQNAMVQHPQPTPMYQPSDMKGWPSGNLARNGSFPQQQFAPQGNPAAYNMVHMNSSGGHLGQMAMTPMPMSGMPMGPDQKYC
Hep lipid drop = hepatic lipid droplet formation modulation; AID 1656; AML12 mouse hepatocytes, oleate lipid droplets, BODIPY imaging; inhibition, % at 6.5 µM; 0.4% of 240,000 active;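 active = lipid droplet intensity inhibited by at least 50%, with more than 500 cells counted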
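Material – AML12 mouse liver cells · Also added – oleate loading, 100 µM · Compound dosing – 6.5 µM single-point dosing · Times – overnight treatment with compound plus oleate · Measured by – fluorescence imaging, 20x objective, two fields per well · Read-out – percent inhibition of filter-corrected integrated lipid droplet intensity per well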
CTSL1 counter = counter-screen for PFM18AAP inhibitors: inhibitors of F. hepatica cathepsin L1; recombinant F. hepatica cathepsin L1, Z-Leu-Arg-MCA fluorescence; inhibition, % at 5.96 µM; 0.49% of 300,000 active; AID 1906;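 active = inhibition above the mean of all tested compounds plus 3 SD, set per screening campaign, cut at about 17% in these data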
Each line names hits and unclear results; the compound was inactive in the other large screens.

CCOC(=O)C1CCCN(S(=O)(=O)c2ccc(Br)s2)C1 (stereo not drawn)	CTSL1 counter 17
O=C1C(Cl)=C(Nc2ccc3cn[nH]c3c2)C(=O)c2ccccc21	pCIP destab 59, CTSL1 counter 28
Cc1ccc(NC(=O)CN2CCCC2c2cccs2)cc1S(=O)(=O)N1CCCCC1 (stereo not drawn)	none (no result: pCIP destab, Hep lipid drop, CTSL1 counter)
CC(NC(=O)C(=O)N1CCOCC1)C(c1cccs1)N1CCN(c2ccccc2F)CC1 (stereo not drawn)	none
COc1ccc2c(c1O)C(=O)c1ccccc1C2=O	none (no result: Arrestin-AP2 inh)
CCOC(=O)c1cc2c(s1)-c1c(C)cccc1OC2	CTSL1 counter 18 (no result: Hep lipid drop)
COC(C(=O)Nc1ccc(F)cc1)c1ccccc1 (stereo not drawn)	none
COc1ccc2ccccc2c1C(=O)/C=C\c1ccoc1	CTSL1 counter 23
Cn1c(=O)c2cc(S(=O)(=O)NC(Cc3ccccc3)C(=O)NCc3ccco3)ccc2n(C)c1=O (stereo not drawn)	CTSL1 counter 31 (no result: Hep lipid drop)
COc1cc(C(=O)NC2=NCCS2)ccc1OCc1c(C)noc1C	CTSL1 counter 37 (no result: Hep lipid drop)
COc1ccccc1NC1=C(Cl)C(=O)N(c2ccccc2)C1=O	none
CC(=O)CSc1nc2c(c(=O)[nH]c(=O)n2C)n1Cc1cccc(Br)c1	CTSL1 counter 35
[N-]=[N+]=CC(=O)C(Cc1ccccc1)N1C(=O)c2ccccc2C1=O (stereo not drawn)	CTSL1 counter 26 (no result: Hep lipid drop)
CCOC(=O)C(NC(=O)c1cccc(Cl)c1)(OCc1ccccc1)C(F)(F)F (stereo not drawn)	Hep lipid drop 71
COc1ccc(NC(=O)CCCN2C(=O)CCC2=O)cc1Cl	none
COc1ccc(C(=O)/C=C/c2ccccc2)c(O)c1	CTSL1 counter 22
COc1ccc(CNC(=O)Oc2ccccc2)cc1Cl	CTSL1 counter 19
CC1=C(C)/C(=N/OC(=O)c2cccc([N+](=O)[O-])c2)C=CC1=O	CTSL1 counter 17
O=C(Nc1ccc(Br)cc1)C1C2C=CC3(O2)C1C(=O)N(CCN1CCCCC1)C3C(=O)NC1CCCCC1 (stereo not drawn)	none
CCC(O)(CC)C(=O)NN(C(=O)CCl)c1ccccc1	none
CCN=C1NN=C(c2ccc(C)cc2)CS1	none (no result: Hep lipid drop)
CC(C)=CCC1=C(OCC(=O)O)C(=O)c2ccccc2C1=O	CTSL1 counter 45
O=C(N/C(=C/C=C/c1ccccc1)C(=O)N1CCCCC1)c1ccc([N+](=O)[O-])cc1	CTSL1 counter 18
Cc1ccc(CS(=O)(=O)CCC(=O)NCc2ccccn2)cc1	none (no result: Hep lipid drop)
NC(=S)N/N=C1\CCOc2ccc(F)cc21	CTSL1 counter 18
C/C(CC(=O)Nc1ccc(Cl)c(C(F)(F)F)c1)=N\NC(=O)c1ccccc1O	none
CCCOC(=O)c1ccc(NC(=O)/C=C/c2cccs2)cc1	Hep lipid drop 80
COc1ccc(Cl)cc1NC(=S)NNC(=O)CC(C)C	CTSL1 counter 27
CC(C)n1nnnc1SCC(=O)NNC(=O)C1CCCCC1	CTSL1 counter 27 (no result: Hep lipid drop)
COc1cccc(NS(=O)(=O)c2cc3c(cc2C)N(C)CCO3)c1	none
C#CCOCCOCCOCCNc1nc(N2CCN(C(=O)C([C@@H](C)CC)n3cc(C(N)COC(=O)C(F)(F)F)nn3)CC2)nc(N2CCN(C(=O)[C@H](CCCCN)n3cc(C(N)[C@H](C)CC)nn3)CC2)n1 (stereo partly drawn)	CTSL1 counter 31 (no result: Arrestin-AP2 inh, pCIP destab, Hep lipid drop)
Cc1ccc(NC(=O)C(=O)NNC(=O)c2cccs2)cc1	none
CCCCCCNC(=O)CC(NS(=O)(=O)c1ccc(NC(C)=O)cc1)C(C)C (stereo not drawn)	none (no result: Hep lipid drop)
COCCNCCCCSc1ccc(Cl)cc1	none
COc1ccccc1C(=O)N/C(=C\c1ccccc1)C(=O)NCc1ccco1	CTSL1 counter 17 (no result: Hep lipid drop)
NC(=O)C(Cc1ccccc1)N1C(=O)c2ccccc2C1=O (stereo not drawn)	CTSL1 counter 19
O=C(NCC1CCCO1)C1CC(=O)N(C2CCCC2)C1 (stereo not drawn)	none (no result: Hep lipid drop)
CN(C)CCN(C(=O)CCS(=O)(=O)c1ccccc1)c1nc2cc3c(cc2s1)OCO3	none
CCc1cc2c(SCC(=O)c3ccccc3)ncnc2s1	CTSL1 counter 19
COc1ccc(-c2oc(NC(=O)CSc3nncn3C)c(C#N)c2-c2ccc(OC)cc2)cc1	CTSL1 counter 30
O=C(CNC(=O)c1ccccc1F)OC(C(=O)Nc1cc(C(F)(F)F)ccc1Cl)c1ccccc1 (stereo not drawn)	CTSL1 counter 25
O=C(COC(=O)c1cccs1)NCCc1ccc(F)cc1	none (no result: pCIP destab, Hep lipid drop, CTSL1 counter)
C[C@H](NC(=O)C1CC(=O)N(c2ccc3c(c2)OCCO3)C1)C(=O)NCc1ccco1 (stereo partly drawn)	none
CCOc1ccc(CN(C)CC(=O)Nc2cc(OC)c([N+](=O)[O-])cc2C)cc1	none
Cc1cc(S(=O)(=O)NCC(c2ccccc2)c2ccccc2)ccc1-n1cnnn1	none
O=C(Nc1cccc(S(=O)(=O)N2CCCCC2)c1)c1cc([N+](=O)[O-])ccc1N1CCOCC1	none (no result: pCIP destab, Hep lipid drop)
COc1ccc(C(C)=O)cc1COC(=O)CCNS(=O)(=O)c1ccc(C)cc1	none (no result: pCIP destab, Hep lipid drop)
COc1ccccc1/C=N/NC(=O)c1ccc(CN2C(=O)c3cccc4cccc2c34)cc1	CTSL1 counter 18
O=C1C2CC=C(Cl)CC2C(=O)N1CCCCCCN1C(=O)C2CC=C(Cl)CC2C1=O (stereo not drawn)	CTSL1 counter 42
Cc1cccc(NS(=O)(=O)c2cc3c(cc2C)N(C)CCO3)c1	CTSL1 counter 65
CCCCS(=O)(=O)/C=C\C1C2C=CC(C2)C1S(=O)(=O)CCCC (stereo not drawn)	none (no result: Hep lipid drop)
CCOc1ccc2ccccc2c1/C=N/NC(=O)CNC(=O)c1ccccc1O	none
CCc1ccc(N=CC2=C(O)CC(c3ccco3)CC2=O)cc1 (stereo not drawn)	CTSL1 counter 17
O=C(Oc1oc(-c2ccco2)nc1C=Nc1ccccc1)c1ccoc1	none (no result: Hep lipid drop)
N=C1CCC(=N)c2c1c(O)c1ccccc1c2O	CTSL1 counter 19
Cc1ccc(N=CC2=C(O)CC(c3ccco3)CC2=O)cc1 (stereo not drawn)	none (no result: Hep lipid drop)
COc1ccc(CNC(=O)c2c(C)oc3c2C(=O)c2ccccc2C3=O)cc1	none
CCCCCCCCNc1nc(Cl)nc(NCCN2CCOCC2)n1	none
O=C(CCl)N(c1ccccc1)c1ccccc1	none (no result: CTSL1 counter)
COc1cc(OC)cc(C(=O)N[C@H](C(=O)OCC(=O)c2ccc(F)cc2)C(C)C)c1	CTSL1 counter 18
Cc1ccc(Nc2c(-c3ccccn3)nc3ccc(C)cn23)cc1	CTSL1 counter 19
O=[N+]([O-])c1ccccc1N=Nc1ccc(O)cc1	none (no result: pCIP destab, Hep lipid drop)
Cc1cccc(/C=N/Nc2cc(N3CCOCC3)nc(N3CCOCC3)n2)c1	Hep lipid drop 130
C=C(C)c1cccc(C(C)(C)NC(=O)Nc2cc(C)ccc2OC)c1	none (no result: Hep lipid drop)
COc1cc2c3nnc(-c4ccc(F)cc4)c-3cn(Cc3cccc(F)c3)c2cc1OC	CTSL1 counter 63
C#CCOCCOCCOCCNc1nc(N2CCN(C(=O)[C@H]([C@@H](C)CC)n3cc([C@@H](N)CC(C)C)nn3)CC2)nc(N2CCN(C(=O)[C@H](CCCCN)n3cc([C@@H](N)CC(C)C)nn3)CC2)n1	none
CC1CC(=O)C(C2c3ccccc3CCN2C(=O)CCl)C(=O)C1 (stereo not drawn)	none
NC(=S)N/N=C/c1c[nH]c2ccc(OCc3ccccc3)cc12	CTSL1 counter 55
C=CCN1C(=O)/C(=C\c2ccco2)C(C(=O)OC)=C1C	none
CC1=NN(S(=O)(=O)c2ccc(Cl)cc2Cl)C(=O)c2ccccc2O1	CTSL1 counter 56
